Columns and labels:
[1] = system: Trypanosoma brucei rhodesiense; experiment: Antitrypanosomal activity against Trypanosoma brucei rhodesiense trypomastigotes; format: functional; settings: read-out: ED50 (the source's name)
Method in brief: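 Bloodstream-form STIB900 trypomastigotes grown in HMI-18 + 15% HIFCS at 37 °C, 5% CO2. Seeded at 2 × 10^5/mL onto drug dilutions (top 30 µg/mL) for 72 h. Alamar Blue read 5-6 h later by fluorescence (ex/em 530/585 nm). ED50 by curve fitting.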

[2] = system: Plasmodium falciparum; experiment: Antimalarial activity against Plasmodium falciparum 3D7; format: functional, organism-based
Method in brief: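 Synchronized ring-stage 3D7 culture at 1% parasitemia in RPMI 1640, 5% hematocrit, 37 °C, 5% CO2. Top final drug concentration 30 µg/mL. After 24 h, (3H)-hypoxanthine added (0.2 µCi/well), then 48 h further incubation. Plates freeze/thawed and harvested, and hypoxanthine uptake counted. ED50 by curve fitting.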

[3] = system: KB; experiment: Cytotoxicity against KB cell line; format: functional; settings: Homo sapiens, read-out: TD50 (the source's name)
[4] = system: Leishmania donovani; experiment: Antileishmanial activity against Leishmania donovani amastigotes in CD1 mouse macrophage; format: functional, organism-based; settings: read-out: ED50 (the source's name)
Method in brief: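 Peritoneal macrophages from starch-induced CD1 mice, kept 24 h in RPMI1640 + 10% HIFCS at 37 °C, 5% CO2. Infected with L. donovani MHOM/ET/67/L82 amastigotes from hamster spleen at 5 parasites:1 macrophage. After 24 h, drug exposure for 5 days, overlay replaced day 3. Top concentration 30 µg/mL, quadruplicate. Slides methanol-fixed, Giemsa-stained, counted microscopically. ED50 by curve fitting.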

[5] = system: Trypanosoma cruzi; experiment: Antitrypanosomal activity against Trypanosoma cruzi trypomastigotes in CD1 mouse macrophage; format: functional; settings: read-out: ED50 (the source's name)
Method in brief: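 Starch-induced CD1 peritoneal macrophages plated at 4 × 10^5/mL, infected after 24 h with T. cruzi Tulahuan LAC-Z trypomastigotes. 24 h later, drug exposure for 3 days. ED50 by curve fitting.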

[6] = system: Plasmodium falciparum; experiment: Antimalarial activity against Plasmodium falciparum K1; format: functional, organism-based; settings: read-out: ED50 (the source's name)
[7] = read-out: ED50 (the source's name)

Compound	EC50 [1] [µM]	EC50 [2, 7] [µM]	EC50 [4] [µM]	EC50 [5] [µM]	EC50 [6] [µM]	EC50 ([2]; read-out: EC50) [µM]	CC50 [3] [µM]
COC(=O)CCNC(=O)[C@@H](C)[C@H]1CC[C@H]2C3CC=C4C[C@@H](OC(C)=O)CC[C@]4(C)[C@H]3CC[C@]12C (some centres undefined)	6	17.4	> 63	3.46	19.1		597
COC(=O)CCCCCNC[C@@H](C)[C@H]1CC[C@H]2C3CC=C4C[C@@H](O)CC[C@]4(C)[C@H]3CC[C@]12C (some centres undefined)	2.15	1.31		< 2.41	0.5		6.09
COC(=O)[C@H](CCCCNC[C@@H](C)[C@H]1CC[C@H]2C3CC=C4C[C@@H](OC(C)=O)CC[C@]4(C)[C@H]3CC[C@]12C)NC(=O)OCc1ccccc1 (some centres undefined)	0.753	0.799		< 1.71	0.215		5.35
COC(=O)CNC(=O)[C@@H](C)[C@H]1CC[C@H]2C3CC=C4C[C@@H](OC(C)=O)CC[C@]4(C)[C@H]3CC[C@]12C (some centres undefined)	24	60	> 65	42.2	9.6		> 653
COC(=O)CCCCCCCNC[C@@H](C)[C@H]1CC[C@H]2C3CC=C4C[C@@H](OC(C)=O)CC[C@]4(C)[C@H]3CC[C@]12C (some centres undefined)	0.098	2.64	14.8	28.7			10
CC(=O)O[C@H]1CC[C@@]2(C)C(=CCC3[C@@H]4CC[C@H]([C@H](C)CNCCCC(=O)O)[C@@]4(C)CC[C@@H]32)C1 (some centres undefined)	54.6	> 65	> 65	12.6			505
C[C@H](CNCCCC(=O)O)[C@H]1CC[C@H]2C3CC=C4C[C@@H](O)CC[C@]4(C)[C@H]3CC[C@]12C (some centres undefined)	14.4	56.5	> 72	47.3			451
COC(=O)CCCCCNC(=O)[C@@H](C)[C@H]1CC[C@H]2C3CC=C4C[C@@H](OC(C)=O)CC[C@]4(C)[C@H]3CC[C@]12C (some centres undefined)	3.45	21.3	> 58	2.54	19.8		> 582
C[C@H](C(=O)NCCCC(=O)O)[C@H]1CC[C@H]2C3CC=C4C[C@@H](O)CC[C@]4(C)[C@H]3CC[C@]12C (some centres undefined)	49.8		29.2	39.8		45.6	616
COc1cc([C@@H]2c3cc4c(cc3[C@H](O)[C@H]3COC(=O)[C@H]23)OCO4)cc(OC)c1OC [PODOFILOX]					0.1		0.001
CC(=O)O[C@H]1CC[C@@]2(C)C(=CCC3[C@@H]4CC[C@H]([C@H](C)CNCCCC[C@H](NC(=O)OCc5ccccc5)C(=O)OCc5ccccc5)[C@@]4(C)CC[C@@H]32)C1 (some centres undefined)	0.619	0.839		1.71	0.069		29.8
CC(=O)O[C@H]1CC[C@@]2(C)C(=CCC3[C@@H]4CC[C@H]([C@H](C)C(=O)NCCCC[C@H](NC(=O)OCc5ccccc5)C(=O)OCc5ccccc5)[C@@]4(C)CC[C@@H]32)C1 (some centres undefined)	0.01	3.4	> 40	> 24			> 400

Second part, led by results:

EC50 [1] [µM]	EC50 [2, 7] [µM]	EC50 [4] [µM]	EC50 [5] [µM]	EC50 [6] [µM]	EC50 ([2]; read-out: EC50) [µM]	Compound	CC50 [3] [µM]
0.607	21.5	> 55	> 55	2.87		COC(=O)CCCCCCCNC(=O)[C@@H](C)[C@H]1CC[C@H]2C3CC=C4C[C@@H](OC(C)=O)CC[C@]4(C)[C@H]3CC[C@]12C (some centres undefined)	> 552
3.01	0.74	> 60	2.43	8.43		COC(=O)CCCCNC(=O)[C@@H](C)[C@H]1CC[C@H]2C3CC=C4C[C@@H](OC(C)=O)CC[C@]4(C)[C@H]3CC[C@]12C (some centres undefined)	> 598
> 50	16.7		9.52	6.29		C[C@H](CNCCCC[C@H](NC(=O)OCc1ccccc1)C(=O)O)[C@H]1CC[C@H]2C3CC=C4C[C@@H](O)CC[C@]4(C)[C@H]3CC[C@]12C (some centres undefined)	> 504
4.91	40.6		< 2.75	22.2		COC(=O)CNC[C@@H](C)[C@H]1CC[C@H]2C3CC=C4C[C@@H](O)CC[C@]4(C)[C@H]3CC[C@]12C (some centres undefined)	45
0.308	0.349		2.64	0.062		COC(=O)CCCCCCCNC[C@@H](C)[C@H]1CC[C@H]2C3CC=C4C[C@@H](O)CC[C@]4(C)[C@H]3CC[C@]12C (some centres undefined)	6.17
5.05	7.53		< 2.57	1.95		COC(=O)CCCNC[C@@H](C)[C@H]1CC[C@H]2C3CC=C4C[C@@H](O)CC[C@]4(C)[C@H]3CC[C@]12C (some centres undefined)	1.55
0.025	3.49	9.5	53.5			COC(=O)CCCCCCNC[C@@H](C)[C@H]1CC[C@H]2C3CC=C4C[C@@H](OC(C)=O)CC[C@]4(C)[C@H]3CC[C@]12C (some centres undefined)	11.2
9.15	16.2	> 62	4.7	11.6		COC(=O)CCCNC(=O)[C@@H](C)[C@H]1CC[C@H]2C3CC=C4C[C@@H](OC(C)=O)CC[C@]4(C)[C@H]3CC[C@]12C (some centres undefined)	> 615
7.91	14.4	> 57	10.8	1.26		COC(=O)CCCCCCNC(=O)[C@@H](C)[C@H]1CC[C@H]2C3CC=C4C[C@@H](OC(C)=O)CC[C@]4(C)[C@H]3CC[C@]12C (some centres undefined)	> 566
0.302	> 65.3	22.8	28.9			COC(=O)CCNC[C@@H](C)[C@H]1CC[C@H]2C3CC=C4C[C@@H](OC(C)=O)CC[C@]4(C)[C@H]3CC[C@]12C (some centres undefined)	17.4
1.7	> 47	> 47	> 47			CC(=O)O[C@H]1CC[C@@]2(C)C(=CCC3[C@@H]4CC[C@H]([C@H](C)C(=O)NCCC[C@H](NC(=O)OCc5ccccc5)C(=O)O)[C@@]4(C)CC[C@@H]32)C1 (some centres undefined)	147
10.4	> 65	> 65	11.4			C[C@H](C(=O)NCCCCCC(=O)O)[C@H]1CC[C@H]2C3CC=C4C[C@@H](O)CC[C@]4(C)[C@H]3CC[C@]12C (some centres undefined)	303
0.032	8.65	> 62	11.7			COC(=O)CCCCNC[C@@H](C)[C@H]1CC[C@H]2C3CC=C4C[C@@H](OC(C)=O)CC[C@]4(C)[C@H]3CC[C@]12C (some centres undefined)	26.1
> 56	36.6		< 2.08	38.1		C[C@H](CNCC[C@H](NC(=O)OC(C)(C)C)C(=O)O)[C@H]1CC[C@H]2C3CC=C4C[C@@H](O)CC[C@]4(C)[C@H]3CC[C@]12C (some centres undefined)	> 563
> 67	> 67	54.5	56.3			C[C@H](CNCCCCCC(=O)O)[C@H]1CC[C@H]2C3CC=C4C[C@@H](O)CC[C@]4(C)[C@H]3CC[C@]12C (some centres undefined)	> 673
0.431	> 62	25.8	6.5			C[C@H](C(=O)NCCCCCCCC(=O)O)[C@H]1CC[C@H]2C3CC=C4C[C@@H](O)CC[C@]4(C)[C@H]3CC[C@]12C (some centres undefined)	377

Reference: ChEMBL document CHEMBL1137377, “Evaluation of azasterols as anti-parasitics” (J Med Chem, 2006)
